Source: ChEMBL document CHEMBL1137637, “Quinuclidine derivatives as potential antiparasitics” (Antimicrob Agents Chemother, 2007)
In brackets after ≈: the same amount, converted by molar mass.

Legend:
[1] = target: T1, Farnesyltransferase, putative (Leishmania major, UniProt Q4Q5W4); assay: Inhibition of Leishmania major recombinant squalene synthase expressed in Escherichia coli by liquid scintillation counter
T1 sequence (Q4Q5W4 whole entry): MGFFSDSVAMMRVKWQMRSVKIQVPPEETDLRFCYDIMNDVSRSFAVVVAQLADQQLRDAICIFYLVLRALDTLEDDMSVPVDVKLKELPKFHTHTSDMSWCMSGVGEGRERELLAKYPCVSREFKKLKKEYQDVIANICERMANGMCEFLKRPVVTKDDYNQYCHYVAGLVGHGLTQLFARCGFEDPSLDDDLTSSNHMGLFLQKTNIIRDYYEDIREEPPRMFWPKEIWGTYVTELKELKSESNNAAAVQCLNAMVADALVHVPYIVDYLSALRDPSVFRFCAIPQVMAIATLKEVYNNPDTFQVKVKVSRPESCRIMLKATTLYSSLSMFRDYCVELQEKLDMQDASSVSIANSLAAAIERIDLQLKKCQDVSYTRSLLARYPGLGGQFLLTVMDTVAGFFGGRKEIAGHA
Method in brief: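 Soluble E. coli extract expressing L. major SQS truncated by 16 N-terminal and 40 C-terminal residues. Buffer: 50 mM phosphate pH 7.4, 20 mM MgCl2, 5 mM CHAPS, 1% Tween 80, 10 mM DTT, BSA, 0.25 mM NADPH, and a glucose-6-phosphate/G6PDH regenerating system. Substrate 0.5 μM radiolabelled farnesyl pyrophosphate. Squalene band counted by scintillation. IC50 from hyperbolic plot of five concentrations in duplicate, usually run twice.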

Leishmania donovani = assay: Antileishmanial activity against Leishmania donovani MHOM/ET/67/L82 axenic amastigotes after 72 hrs by resazurin assay; type: functional, organism-based; settings: MHOM/ET/67/L82, 72 h
Method in brief: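 L. donovani MHOM/ET/67/L82 amastigotes grown axenically at 37°C in synthetic minimal medium at pH 5.4 with 10% heat-inactivated FBS under 5% CO2. 1 × 10⁵ amastigotes per well with seven threefold dilutions, 30 to 0.041 μg/ml. After 72 h, resazurin added for 2–4 h more. Fluorescence read at ex 536/em 588 nm. IC50 taken from sigmoidal curve. Run in duplicate, with an independent repeat for actives.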

Leishmania amazonensis [2] = assay: Inhibition of sterol biosynthesis in Leishmania mexicana amazonensis promastigotes assessed as reduction in endogenous episterol level at 1 uM after 96 hrs by gas-liquid chromatography; type: functional; parameters: scale not given: the % may be the effect or the level left
Method in brief: (§1)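 L. mexicana promastigotes exposed to compound for 96 h. Total lipids extracted and neutral sterols separated from polar lipids by silicic acid column chromatography. Sterols analysed by TLC and by quantitative capillary gas-liquid chromatography with mass spectrometry. Composition expressed as mass % of free sterols, compared with untreated control.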

Leishmania amazonensis [3] = assay: Inhibition of sterol biosynthesis in Leishmania mexicana amazonensis promastigotes assessed as reduction in exogenous cholesterol level at 0.3 uM after 96 hrs by gas-liquid chromatography; type: functional; parameters: scale not given: the % may be the effect or the level left
Method in brief: (§2)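 Promastigotes grown in liver infusion-tryptose medium with lactalbumin and 10% fetal calf serum at 26°C, static; drug added at 0.5 × 10⁷ to 1 × 10⁷ cells/ml and cells exposed for 96 h. Total lipids extracted; neutral lipids separated from polar lipids by silicic acid column chromatography; free sterols quantified by capillary gas-liquid chromatography and mass spectrometry as mass % of total sterols.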

Leishmania amazonensis [4] = assay: Inhibition of sterol biosynthesis in Leishmania mexicana amazonensis promastigotes assessed as reduction in endogenous 5-dehydro episterol level at 1 uM after 96 hrs by gas-liquid chromatography; type: functional; parameters: scale not given: the % may be the effect or the level left; method in brief: as §1
Leishmania amazonensis [5] = assay: Antileishmanial activity against Leishmania mexicana amazonensis promastigotes by trypan blue exclusion method; type: functional, organism-based
Method in brief: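 L. mexicana amazonensis promastigotes cultured in liver infusion-tryptose medium with lactalbumin and 10% FCS at 26°C, unagitated. Cultures started at 2 × 10⁶ cells/ml and drug added at 0.5–1 × 10⁷ cells/ml. Density counted by electronic particle counter and hemocytometer. Viability by trypan blue exclusion. Triplicate growth experiments.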

Plasmodium falciparum = assay: Antiplasmodial activity after 48 hrs against chloroquine and pyrimethamine-resistant Plasmodium falciparum K1 in human erythrocytes by [3H]hypoxanthine uptake; type: functional, organism-based
Method in brief: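 P. falciparum K1 in human red cells in RPMI 1640 with 5% Albumax, exposed to serial drug dilutions. Incubated 48 h at 37°C under reduced oxygen, then 0.5 μCi [³H]hypoxanthine per well for 24 h more. Cells harvested onto glass-fibre filters and counted by scintillation. Result expressed as % of untreated control, with IC50 from sigmoidal curve. Duplicate, plus an independent repeat for actives.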

Leishmania amazonensis [6] = assay: Inhibition of sterol biosynthesis in Leishmania mexicana amazonensis promastigotes assessed as reduction in endogenous 5-dehydro episterol level at 0.3 uM after 96 hrs by gas-liquid chromatography; type: functional; parameters: scale not given: the % may be the effect or the level left; method in brief: as §2
Leishmania amazonensis [7] = assay: Inhibition of sterol biosynthesis in Leishmania mexicana amazonensis promastigotes assessed as reduction in exogenous cholesterol level at 1 uM after 96 hrs by gas-liquid chromatography; type: functional; parameters: scale not given: the % may be the effect or the level left; method in brief: as §1
Leishmania amazonensis [8] = assay: Inhibition of sterol biosynthesis in Leishmania mexicana amazonensis promastigotes assessed as reduction in endogenous episterol level at 0.3 uM after 96 hrs by gas-liquid chromatography; type: functional; parameters: scale not given: the % may be the effect or the level left; method in brief: as §2
L6 = assay: Cytotoxicity against rat L6 cells after 72 hrs by resazurin assay; type: cell-based; settings: L6, 72 h
Method in brief: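 L-6 cells seeded at 4 × 10⁴ cells/ml in RPMI 1640 with 10% FBS and 2 mM L-glutamine. After 24 h, medium replaced with serial drug dilution and incubated for 72 h at 37°C in 5% CO2. Resazurin added for 2–4 h, fluorescence read at ex 536/em 588 nm. IC50 from sigmoidal curve. Duplicate, with an independent repeat for actives.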

Trypanosoma cruzi = assay: Antitrypanosomal activity against trypomastigotes of Trypanosoma cruzi Tulahuen C2C4 containing lacZ gene in rat L6 cells after 4 days by chlorophenol red-beta-D-galactopyranoside/Nonidet assay; type: functional, organism-based; settings: Tulahuen C2C4, L6, 96 h
Method in brief: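 L-6 rat myoblasts seeded at 2,000 cells/well in RPMI 1640 with 10% FBS and 2 mM L-glutamine. After 24 h, 5,000 T. cruzi Tulahuen C2C4 lacZ trypomastigotes added with serial drug dilution. Incubated at 37°C in 5% CO2 for 4 days. CPRG/Nonidet substrate added and colour read at 540 nm after 2–4 h. IC50 from sigmoidal curve. Duplicate determinations.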

[9] = test system: Trypanosoma brucei rhodesiense; assay: Trypanocidal activity against Trypanosoma brucei rhodesiense STIB 900 bloodstream form after 72 hrs by resazurin assay; type: functional, organism-based; settings: STIB 900, 72 h
Method in brief: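 T. b. rhodesiense STIB 900 bloodstream forms in MEM with 2-mercaptoethanol and 15% heat-inactivated horse serum, with serial drug dilutions. Incubated 72 h at 37°C in 5% CO2. Resazurin added for 2–4 h more, fluorescence read at ex 536/em 588 nm. IC50 from sigmoidal curve. Duplicate, with an independent repeat for actives.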

Squalene synthase [10] = target: T2, Squalene synthase (Homo sapiens, UniProt P37268); assay: Inhibition of human recombinant squalene synthase expressed in Escherichia coli BL21(DE3 pLysS) by liquid scintillation counter
T2 sequence (P37268 whole entry): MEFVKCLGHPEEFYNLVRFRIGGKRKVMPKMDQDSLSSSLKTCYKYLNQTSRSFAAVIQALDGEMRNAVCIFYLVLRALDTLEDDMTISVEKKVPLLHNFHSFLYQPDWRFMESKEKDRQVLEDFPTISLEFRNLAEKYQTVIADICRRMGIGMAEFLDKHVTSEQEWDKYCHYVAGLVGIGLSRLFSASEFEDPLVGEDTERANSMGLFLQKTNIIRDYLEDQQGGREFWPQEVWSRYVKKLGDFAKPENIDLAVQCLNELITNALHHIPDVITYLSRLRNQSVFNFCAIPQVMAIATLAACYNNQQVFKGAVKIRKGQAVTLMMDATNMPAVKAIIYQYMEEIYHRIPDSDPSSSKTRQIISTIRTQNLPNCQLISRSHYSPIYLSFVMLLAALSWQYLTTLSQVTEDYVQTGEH
Method in brief: (§3)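 Human SQS in extracts of E. coli BL21(DE3 pLysS) carrying pHSS16, assayed under the same conditions as the L. major enzyme. Buffer: phosphate pH 7.4, MgCl2, CHAPS, Tween 80, DTT, BSA, and NADPH with a regenerating system. Substrate 0.5 μM radiolabelled farnesyl pyrophosphate. Squalene band radioactivity counted by scintillation.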

Leishmania amazonensis [11] = assay: Inhibition of sterol biosynthesis in Leishmania mexicana amazonensis promastigotes assessed as reduction in endogenous 5-dehydro episterol level at 0.1 uM after 96 hrs by gas-liquid chromatography; type: functional; parameters: scale not given: the % may be the effect or the level left; method in brief: as §1
Leishmania amazonensis [12] = assay: Inhibition of sterol biosynthesis in Leishmania mexicana amazonensis promastigotes assessed as reduction in exogenous cholesterol level at 0.1 uM after 96 hrs by gas-liquid chromatography; type: functional; parameters: scale not given: the % may be the effect or the level left; method in brief: as §1
Leishmania amazonensis [13] = assay: Inhibition of sterol biosynthesis in Leishmania mexicana amazonensis promastigotes assessed as reduction in endogenous episterol level at 0.1 uM after 96 hrs by gas-liquid chromatography; type: functional; parameters: scale not given: the % may be the effect or the level left; method in brief: as §1
Squalene synthase [14] = target: T2, Squalene synthase; assay: Inhibition of human recombinant squalene synthase expressed in Escherichia coli BL21(DE3 pLysS) up to 1 uM by liquid scintillation counter; method in brief: as §3
Leishmania amazonensis [15] = assay: Inhibition of sterol biosynthesis in Leishmania mexicana amazonensis promastigotes assessed as reduction in endogenous cholesta-7,24-dien-3beta-ol level at 3 uM after 96 hrs by gas-liquid chromatography; type: functional; parameters: scale not given: the % may be the effect or the level left; method in brief: as §1
Leishmania amazonensis [16] = assay: Inhibition of sterol biosynthesis in Leishmania mexicana amazonensis promastigotes assessed as reduction in exogenous cholesterol level at 3 uM after 96 hrs by gas-liquid chromatography; type: functional; parameters: scale not given: the % may be the effect or the level left; method in brief: as §1
Leishmania amazonensis [17] = assay: Inhibition of sterol biosynthesis in Leishmania mexicana amazonensis promastigotes assessed as reduction in endogenous 5-dehydro episterol level at 3 uM after 96 hrs by gas-liquid chromatography; type: functional; parameters: scale not given: the % may be the effect or the level left; method in brief: as §1
Leishmania amazonensis [18] = assay: Inhibition of sterol biosynthesis in Leishmania mexicana amazonensis promastigotes assessed as reduction in endogenous cholesta-5,7,24-trien-3beta-ol level at 3 uM after 96 hrs by gas-liquid chromatography; type: functional; parameters: scale not given: the % may be the effect or the level left; method in brief: as §1
Leishmania amazonensis [19] = assay: Inhibition of sterol biosynthesis in Leishmania mexicana amazonensis promastigotes assessed as reduction in endogenous episterol level at 3 uM after 96 hrs by gas-liquid chromatography; type: functional; parameters: scale not given: the % may be the effect or the level left; method in brief: as §1
Leishmania amazonensis [20] = assay: Inhibition of sterol biosynthesis in Leishmania mexicana amazonensis promastigotes assessed as reduction in endogenous cholesta-5,7,24-trien-3beta-ol level at 1 uM after 96 hrs by gas-liquid chromatography; type: functional; parameters: scale not given: the % may be the effect or the level left; method in brief: as §1

SMILES | IC50 [1] [µM] | IC50 (Leishmania donovani) [µM] | Activity (Leishmania amazonensis [2]) [%] | Activity (Leishmania amazonensis [3]) [%] | Activity (Leishmania amazonensis [4]) [%] | MIC (Leishmania amazonensis [5]) [µM] | IC50 (Plasmodium falciparum) [µM] | Activity (Leishmania amazonensis [6]) [%] | Activity (Leishmania amazonensis [7]) [%] | Activity (Leishmania amazonensis [8]) [%] | IC50 (L6) [µM] | IC50 (Trypanosoma cruzi) [µM] | IC50 [9] [µM] | IC50 (Squalene synthase [14]) | Activity (Leishmania amazonensis [15]) [%] | Activity (Leishmania amazonensis [16]) [%] | Activity (Leishmania amazonensis [17]) [%] | Activity (Leishmania amazonensis [18]) [%] | Activity (Leishmania amazonensis [19]) [%] | Activity (Leishmania amazonensis [20]) [%] | further results
COc1ccc2cc(C3=CN4CCC3CC4)ccc2c1 | 0.49 | 1.4 | 15.8 | 13.9 | 43 | 0.3 (≈ 0.0796 µg/mL) | 9 | 72.7 | 41.2 | 13.4 | 98.8 | 10.2 | 2.2 | – | – | – | – | – | – | – | IC50 (Squalene synthase [10]): 2.8 µM
C(=C1/CN2CCC1CC2)/c1ccc(-c2ccccc2)cc1 | > 1 | 41.3 | – | 36.7 | – | 0.3 (≈ 0.0826 µg/mL) | 3.1 | 18.1 | – | 33.3 | 13.4 | 1.8 | 0.7 | Not Active | – | – | – | – | – | – | Activity (Leishmania amazonensis [11]): 26.4%; Activity (Leishmania amazonensis [12]): 31.4%; Activity (Leishmania amazonensis [13]): 42.2%
c1ccc2cc(CC3CN4CCC3CC4)ccc2c1 (centres undefined) | > 1 | > 119 | – | – | – | 3 (≈ 0.754 µg/mL) | 1.8 | – | – | – | 98.2 | 25.4 | 2.5 | Not Active | 3.5 | 26.4 | 49.6 | 11.2 | 9.3 | – | –
CC(C)(C)[Si](C)(C)Oc1ccc(C2=CN3CCC2CC3)cc1 | > 1 | 31.1 | 7.1 | – | 54.7 | 3 (≈ 0.947 µg/mL) | 4.1 | – | 29.2 | – | 23.8 | 16.3 | 2.1 | – | 4.8 | 55.4 | 21.2 | 10.7 | 7.9 | 9 | –
c1ccc(-c2ccc(CC3CN4CCC3CC4)cc2)cc1 (centres undefined) | > 1 | > 108 | 8.2 | – | 30.3 | 1 (≈ 0.277 µg/mL) | 2.8 | – | 51.1 | – | 20.5 | 4.7 | 0.7 | Not Active | – | – | – | – | – | 10.4 | –
